TDP2 absorb: human TDP2 enzyme inhibitors, primary screen, biochemical, epi absorbance, recombinant enzyme. AID 720702, 2013. T5PNP hydrolysis, p-nitrophenol absorbance 415 nm. inhibition, % at 12.8 µM. Tyrosyl-DNA phosphodiesterase 2 (Homo sapiens), O95551. 0.34% of 370,000 active;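 active = inhibition above the mean of all tested compounds plus 3 SD, set per campaign, cut at about 25% in these data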
Target sequence (O95551 whole entry, looked up): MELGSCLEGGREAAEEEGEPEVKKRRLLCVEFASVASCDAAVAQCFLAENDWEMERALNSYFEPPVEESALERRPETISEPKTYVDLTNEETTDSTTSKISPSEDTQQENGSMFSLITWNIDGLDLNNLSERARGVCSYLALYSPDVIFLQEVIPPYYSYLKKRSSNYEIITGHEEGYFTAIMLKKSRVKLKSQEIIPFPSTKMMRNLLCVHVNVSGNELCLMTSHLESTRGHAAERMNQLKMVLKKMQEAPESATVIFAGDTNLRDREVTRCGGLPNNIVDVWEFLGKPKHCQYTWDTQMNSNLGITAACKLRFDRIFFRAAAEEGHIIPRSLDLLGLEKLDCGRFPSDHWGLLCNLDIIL
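Assay system: recombinant human TDP2 / Reagent: T5PNP substrate at 5 mM, a TopII-DNA adduct mimic / Measured by: epi absorbance from released p-nitrophenol / Evaluation: % inhibition relative to enzyme-containing and enzyme-free wells / Control set: enzyme-free and DMSO wells / Replicates: each compound tested once, singlicate / Schedule: enzyme reaction with compound for 2 h at 37 °C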
NSD2 inh: NSD2 histone methyltransferase inhibitors, primary screen, biochemical, AlphaScreen, single concentration, set 2. NSD2 peptide methylation, 120 min. 0.54% of 310,000 active. Histone-lysine N-methyltransferase NSD2 (Homo sapiens), O96028. inhibition, % at 12.5 µM; in the data active = inhibition above about 50%
LEDGF integ inh: blockers of LEDGF/p75-dependent integrase strand transfer – biochemical, TR-FRET, high throughput, primary screen; TR-FRET IN-LEDGF/p75 DNA integration, Eu/Cy5; inhibition, % at 3.7 µM; 0.64% of 370,000 active; AID 743269, 2014;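 active = inhibition above the screen-wide mean plus 3 SD, cut at about 13% in these data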;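 note: signal is the Cy5 over europium emission ratio at 671 and 618 nm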
UHRF1 binding: UHRF1 methylated DNA binding inhibitors, primary screen, counter-screen for MBD2 inhibitor project, biochemical, TR-FRET, human UHRF1, single concentration. inhibition, % at 4.4 µM. 0.75% of 370,000 active. E3 ubiquitin-protein ligase UHRF1 (Homo sapiens), Q96T88. UHRF1 binding to methylated oligo;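 note: UHRF1 SRA domain binding a hemimethylated CpG hairpin DNA probe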
Casp6 inh: human caspase-6 inhibitors, primary screen, biochemical, VEID-R110 fluorescence, single point, set 2; P55212; purified caspase-6, Z-VEID-R110 cleavage fluorescence; inhibition, % at 12.5 µM; 0.53% of 350,000 active; AID 686996, 2013;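 active = mean inhibition across replicates at least about 35%, with every replicate also reaching that limit, limit read from the data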
Target sequence (P55212 24-179 limits assumed): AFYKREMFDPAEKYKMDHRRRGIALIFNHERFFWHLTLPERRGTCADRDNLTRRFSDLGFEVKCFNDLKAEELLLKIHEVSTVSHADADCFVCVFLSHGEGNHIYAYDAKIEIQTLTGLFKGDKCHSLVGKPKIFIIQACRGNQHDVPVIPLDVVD
Target sequence (P55212 194-293 limits assumed): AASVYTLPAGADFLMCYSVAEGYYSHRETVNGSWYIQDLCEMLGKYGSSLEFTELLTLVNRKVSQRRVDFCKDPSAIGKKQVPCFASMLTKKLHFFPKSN
MBD2 inh: inhibitors of MBD2 binding to methylated DNA, primary screen, biochemical, TR-FRET, DNA-binding domain, human; Methyl-CpG-binding domain protein 2 (Homo sapiens), Q9UBB5; MBD2 binding to methylated oligonucleotide; 0.31% of 370,000 active; inhibition, % at 4.4 µM; in the data active = inhibition above about 13%
UHRF1 ctr MBD2: UHRF1 methylated DNA binding inhibitors, counter-screen for MBD2 inhibitor project, biochemical, TR-FRET, human UHRF1; inhibition, % at 4.4 µM; shares compounds with MBD2 inh; 25% of 1,000 active; UHRF1 binding to methylated oligonucleotide; AID 720530, 2013;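 note: UHRF1 SRA domain binding a labeled hemimethylated CpG hairpin DNA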
MBD2 confirm: inhibitors of MBD2 binding to methylated DNA, confirmation, biochemical, TR-FRET, DNA-binding domain, human | shares compounds with MBD2 inh | AID 720531, 2013 | inhibition, % at 4.4 µM | TR-FRET MBD2-DBD binding to methylated oligonucleotide | 26% of 1,000 active; in the data active = inhibition above about 14%
Numbers stand for hits; . = inactive; / = no result shown. Sampled rows, rich in hits. Any-hit rate of the full collection: about 1.8%. Cut-off read from the data, not from the text of the source, unless noted: active = inhibition above about 21%; inactive = the rest.

SMILES	TDP2 absorb	NSD2 inh	LEDGF integ inh	UHRF1 binding	Casp6 inh	MBD2 inh	UHRF1 ctr MBD2	MBD2 confirm
O=C(NCc1ccc(Cl)cc1Cl)c1ccc2nc[nH]c2c1	.	.	.	.	/	.	/	/
C/C=C/c1ccc2c(c1)O[C@H](CN(C)Cc1ccc(F)cc1)[C@@H](C)CN([C@@H](C)CO)S2(=O)=O	/	/	/	/	.	/	/	/
O=C(NCC[C@@H]1CC[C@@H](NS(=O)(=O)c2ccc(F)cc2)[C@@H](CO)O1)Nc1ccc(Cl)cc1	/	/	/	/	.	/	/	/
COc1cc(C(=O)N/N=C/c2ccc(OC(=O)c3ccccc3)c(OC)c2)ccc1O	.	.	.	.	.	.	/	/
CCc1ccc(NC(=O)CCCN2C(=S)NC(C)(C)CC2C)cc1 (stereo not drawn)	.	.	.	.	.	19	.	.
O=C(NCCN1CCN(C(=O)c2ccc(F)cc2)CC1)c1ccc(F)cc1	.	.	.	.	.	14	.	.
O=c1[nH]c(=S)[nH]c2nc(-c3ccccc3)cnc12	.	.	.	.	.	.	/	/
COc1ccc(C(=O)N/N=C/c2ccc(OC)c(COc3ccccc3)c2)cc1	.	.	.	.	.	.	/	/
C=CC[C@H](CC(=O)NCCO)C(=O)N[C@H](C)COC(=O)[C@@H](CC=C)Cc1ccc(F)cc1	.	/	.	.	.	.	/	/
O=C(COc1ccc(Cl)cc1)OCC(=O)N1CCCC1	.	.	.	.	/	.	/	/
O=C(N[C@H]1CC[C@@H](CCNS(=O)(=O)c2ccc(Cl)cc2)O[C@@H]1CO)c1cccc(F)c1	/	/	/	/	.	/	/	/
CCCCn1c(SCC(=O)Nc2sc3c(c2C(N)=O)CCC3)nnc1-c1ccccc1	.	.	.	.	/	13	.	.
COC(=O)COc1ccc(C(c2c(C)[nH][nH]c2=O)c2c(C)[nH][nH]c2=O)cc1	.	.	.	.	.	.	/	/
O=C(CSc1ccccc1)N1CCc2ccccc21	.	.	.	22	/	14	.	.
COc1ccc(NC(=O)[C@@H]2CC=C[C@@H]3CCN(C4CCCCC4)C(=O)[C@@H]32)cc1	.	/	.	.	/	64	.	.
O=C(CCSc1nc(-c2ccco2)cc(C(F)(F)F)n1)NCc1ccccn1	.	.	.	.	/	24	.	.
C[C@@H]1CN([C@@H](C)CO)C(=O)c2cc(NC(=O)c3ccncc3)ccc2O[C@@H](C)CCCCO[C@H]1CN(C)S(=O)(=O)c1cn(C)cn1	/	/	/	/	.	/	/	/
COc1cccc2c1C(=O)c1c(O)c3c(c(O)c1C2=O)C[C@](O)(C(C)=O)C[C@H]3O[C@@H]1C[C@@H](N)[C@@H](O)[C@@H](C)O1	.	/	.	93	.	112	101	111
O=[N+]([O-])c1ccc(N2CCOCC2)nc1	.	.	.	.	/	.	/	/
OC[C@@H](O)C(O)[C@@H](O)CO (stereo partly drawn)	.	/	.	.	.	22	.	.
O=C(CNc1ccccc1Cl)N/N=C1\CCCc2ccccc21	.	.	.	.	.	23	.	.
Cc1nn2c(-c3ccc(Cl)cc3)nnc2s1	.	.	.	.	/	14	.	.
O=C(COC(=O)c1cc2c(s1)CCC2)Nc1ccc(F)cc1	.	.	.	28	.	15	32	19
O=C(CN1CCN(S(=O)(=O)c2ccc(Cl)c(Cl)c2)CC1)N1CCCC1	.	.	.	.	.	.	/	/
Cc1noc(C)c1NC(=O)Nc1cccc2c1O[C@@H](CN(C)S(=O)(=O)c1cccs1)[C@@H](C)CN([C@@H](C)CO)C2=O	/	/	/	/	.	/	/	/
SMILES	TDP2 absorb	NSD2 inh	LEDGF integ inh	UHRF1 binding	Casp6 inh	MBD2 inh	UHRF1 ctr MBD2	MBD2 confirm
CC(=O)N(C)C[C@H]1Oc2ncc(C3=CCCC3)cc2C(=O)N([C@@H](C)CO)C[C@H]1C	/	/	/	/	.	/	/	/
Cc1ccc(-c2c(C)c(-c3ccc(F)cc3)nc(N)c2C#N)o1	.	.	.	.	/	19	.	.
COc1ccc(C)cc1NC(=O)c1cccc(C(=O)Nc2cc(C)ccc2OC)c1	.	.	.	.	.	74	.	.
O=C(CN1CCN(S(=O)(=O)c2ccccc2F)CC1)Nc1ccnn1C1CCCC1	.	.	.	.	.	.	/	/
COCCCNC(=O)CCc1c(C)c2cc3c(C)coc3cc2oc1=O	.	.	.	.	.	13	.	.
COCC(=O)Nc1ccc2c(c1)C(=O)N(C)C[C@H](OC)[C@H](C)CN(Cc1ccccc1F)[C@H](C)CO2	/	/	/	/	.	/	/	/
CCCNC(=O)c1ccc2c(=O)n3c(-c4ccc(C)cc4)csc3nc2c1	.	/	.	.	.	15	.	.
CN1CCC(N2CCN(C3CN(Cc4cn(Cc5cccc(C(F)(F)F)c5)nn4)S(=O)(=O)C3)CC2)CC1 (stereo not drawn)	.	/	.	23	.	14	.	.
Cc1ccc2sc(N(CCCN(C)C)C(=O)c3ccc(S(=O)(=O)N(C)C)cc3)nc2c1C	.	.	.	.	.	.	/	/
CCOc1ccccc1NC=C1C(=O)OC(C)(C)OC1=O	.	.	.	.	/	13	.	.
C[C@@H]1CCCCO[C@@H](CN(C)C(=O)Nc2ccc(C(F)(F)F)cc2)[C@H](C)CN([C@@H](C)CO)C(=O)c2cc(NC(=O)Nc3ccc(F)cc3)ccc2O1	/	/	/	/	.	/	/	/
CS(=O)(=O)Nc1cccc(NC(=O)c2ccc(-n3ccnc3)c3ccoc23)c1	.	.	.	.	.	14	.	.
Cc1nnc(SCC(=O)Nc2ccc(N(C)C)cc2)n(N)c1=O	.	.	.	.	.	13	.	.
O=C(C1CCOCC1)N1[C@H](CO)[C@@H](c2ccccc2)C12CN(CCC(F)(F)F)C2	/	/	/	/	.	/	/	/
COC(=O)c1ccc(OC)c(CSc2nnc(COc3ccc(Cl)cc3)o2)c1	.	.	.	.	/	14	.	.
CCCCCC(=O)N1CC2(CC(c3cccc(NC(=O)[C@@H]4CCC(=O)N4)c3)=NO2)C[C@@H]1C(N)=O (stereo partly drawn)	.	/	.	.	.	.	/	/

Screening results: PubChem BioAssay, several laboratories
